ChEMBL document CHEMBL1142864, “Potential cancer chemopreventive in vitro activities of monomeric xanthone derivatives from the marine algicolous fungus Monodictys putredinis” (J Nat Prod, 2007)
Blank lines part the entries; values can stand above or below the compound they belong to. Active and inactive are the calls of the source. The calls are words filed in the database; no cut-off is given here.

Assays:
[1] = Inhibition of beta-naphthoflavone-induced Cyp1A in rat […] cell; type: cell-based
Method in brief: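 Enzyme source: homogenates of β-naphthoflavone-induced H4IIE rat hepatoma cells. Cyp1A activity measured as dealkylation of 3-cyano-7-ethoxycoumarin to fluorescent 3-cyano-7-hydroxycoumarin, expressed in nmol/min/mg protein. α-Naphthoflavone positive control. Dose-response to IC50; percent inhibition given at 50 µM final concentration.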

[2] = molecular target: Prostaglandin G/H synthase 1 (Homo sapiens) (UniProt P23219); assay: Inhibition of COX1 at 100 uM
Method in brief: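 COX-1 (prostaglandin G/H synthase) activity followed by oxygen consumption during conversion of arachidonic acid to prostaglandins; single concentration 100 µM; IC50 only if inhibition exceeds 50%.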

[3] = molecular target: T1, Aromatase (Homo sapiens, UniProt P11511); assay: Inhibition of human recombinant aromatase at 50 uM
T1 sequence (P11511 whole entry): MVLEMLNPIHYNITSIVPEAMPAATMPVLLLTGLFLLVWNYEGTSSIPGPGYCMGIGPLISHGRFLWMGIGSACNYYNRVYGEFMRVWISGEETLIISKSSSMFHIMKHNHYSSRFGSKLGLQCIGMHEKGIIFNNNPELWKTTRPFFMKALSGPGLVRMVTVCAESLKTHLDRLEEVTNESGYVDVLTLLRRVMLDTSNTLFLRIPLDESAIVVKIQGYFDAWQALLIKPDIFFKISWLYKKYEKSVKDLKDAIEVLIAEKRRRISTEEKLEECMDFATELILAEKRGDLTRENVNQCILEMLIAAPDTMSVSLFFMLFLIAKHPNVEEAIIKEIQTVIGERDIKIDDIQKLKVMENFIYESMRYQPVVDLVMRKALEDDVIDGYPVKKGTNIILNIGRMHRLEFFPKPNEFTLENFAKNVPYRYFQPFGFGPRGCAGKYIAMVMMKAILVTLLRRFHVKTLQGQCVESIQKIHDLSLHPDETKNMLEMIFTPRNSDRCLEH

[4] = Cytotoxicity against mouse Hepa 1c1c7 cells upto 50 uM; type: cell-based
Method in brief: (§1)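 Hepa 1c1c7 murine hepatoma cultures exposed in parallel with the QR induction assay; tested up to 400 µM for one hydroxanthone and up to 50 µM for the others; cytotoxicity judged alongside QR specific activity.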

[5] = DPPH radical scavenging activity upto 250 uM; type: functional
Method in brief: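 Photometric reaction with stable DPPH free radical in microplate format, compounds up to 250 µM.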

[6] = Superoxide anion radical scavenging activity upto 50 uM; type: functional
Method in brief: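 Superoxide anion generated by xanthine oxidase oxidising hypoxanthine to uric acid; scavenging tested up to 50 µM.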

[7] = molecular target: T1, Aromatase; assay: Inhibition of human recombinant aromatase
[8] = Cytotoxicity against mouse Hepa 1c1c7 cells upto 400 uM; type: cell-based; method in brief: as §1
[9] = test system: Cyp1A (Rattus norvegicus); assay: Inhibition of beta-naphthoflavone-induced Cyp1A in rat H4IIE cell at 50 uM; settings: H4IIE cells with beta-naphthoflavone-induced Cyp1A

Sequence of Prostaglandin G/H synthase 1 (Homo sapiens) (P23219 whole entry): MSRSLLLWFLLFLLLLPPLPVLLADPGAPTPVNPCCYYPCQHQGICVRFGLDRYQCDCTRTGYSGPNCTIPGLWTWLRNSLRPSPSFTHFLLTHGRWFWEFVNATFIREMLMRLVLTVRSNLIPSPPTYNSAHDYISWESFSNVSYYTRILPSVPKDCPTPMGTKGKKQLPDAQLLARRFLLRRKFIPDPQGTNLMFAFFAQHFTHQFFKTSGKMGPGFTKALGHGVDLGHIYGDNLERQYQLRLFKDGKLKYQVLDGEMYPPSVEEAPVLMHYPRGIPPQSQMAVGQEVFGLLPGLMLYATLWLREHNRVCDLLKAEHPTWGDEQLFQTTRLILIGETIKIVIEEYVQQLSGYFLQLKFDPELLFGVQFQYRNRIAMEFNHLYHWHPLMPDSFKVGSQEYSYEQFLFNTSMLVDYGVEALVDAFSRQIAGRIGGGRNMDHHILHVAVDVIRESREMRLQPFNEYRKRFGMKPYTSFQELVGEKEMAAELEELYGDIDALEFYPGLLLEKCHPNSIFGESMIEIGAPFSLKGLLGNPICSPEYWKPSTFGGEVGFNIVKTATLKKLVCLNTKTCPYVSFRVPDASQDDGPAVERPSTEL

Structure (SMILES): C[C@H]1C[C@H](O)[C@@H]2C(=O)c3c(O)cccc3O[C@]2(C)[C@H]1O [MONODICTYSIN B]
IC50 [1]: 23.3 µM
inhibition [2]: < 50%
inhibition at 50 µM [3]: 9%
Activity [4]: Not Active
Activity [5]: inactive
Activity [6]: inactive

Structure (SMILES): O=c1cc(-c2ccccc2)oc2c1ccc1ccccc12 [ALPHA-NAPHTHOFLAVONE]
IC50 [1]: 0.0035 µM

Structure (SMILES): Cc1cc(O)c2c(c1)O[C@]1(C)[C@@H](O)[C@@H](O)C[C@H](O)[C@@H]1C2=O [MONODICTYSIN A]
IC50 [1]: > 50 µM
inhibition [2]: < 50%
inhibition at 50 µM [3]: 32%
Activity [8]: Not Active
Activity [5]: inactive
Activity [6]: inactive
inhibition at 50 µM [9]: 40%

Structure (SMILES): Cc1cc(O)c(C(=O)c2c(O)cccc2O)c(C(=O)O)c1 [MONODICTYPHENONE]
IC50 [1]: > 50 µM
inhibition [2]: < 50%
inhibition at 50 µM [3]: 25%
Activity [5]: inactive
Activity [6]: inactive
inhibition at 50 µM [9]: 28%

The next lines start with results.

IC50 [1]: 3 µM
inhibition [2]: < 50%
IC50 [7]: 28.3 µM
Structure (SMILES): COc1cc(O)c2c(c1)O[C@]1(C)[C@@H](O)[C@@H](C)C[C@H](O)[C@@H]1C2=O [MONODICTYSIN C]
Activity [4]: Not Active
Activity [5]: inactive
Activity [6]: inactive

IC50 [1]: 34.8 µM
inhibition [2]: < 50%
inhibition at 50 µM [3]: 37%
Structure (SMILES): Cc1cc(C(=O)O)c2c(=O)c3c(O)cccc3oc2c1 [MONODICTYXANTHONE]
Activity [5]: inactive
Activity [6]: inactive
